Measurements published in ChEMBL document CHEMBL4325889, “Natural products hybrids: 3,5,4'-Trimethoxystilbene-5,6,7-trimethoxyflavone chimeric analogs as potential cytotoxic agents against diverse human cancer cells” (Eur J Med Chem, 2019).

Key:
Assay type in all cases: functional
Malme-3M = assay: Growth inhibition of human MALME-3M cells at 10 uM after 48 hrs by SRB assay relative to control; details: read-out: GI
Outline: (§1)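 Screened at the National Cancer Institute by the standard NCI protocol using the sulforhodamine B assay, which measures cellular protein. Single dose of 10 µM. Result is percent growth inhibition; values above 100% mean cell number fell below the initial population. Values are the average of duplicates.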

786-0 = assay: Growth inhibition of human 786-0 cells at 10 uM after 48 hrs by SRB assay relative to control; details: 786-0, 48 h, read-out: GI; outline: as §1
K562 = assay: Growth inhibition of human K562 cells at 10 uM after 48 hrs by SRB assay relative to control; details: K562, 48 h, read-out: GI; outline: as §1
NCI-H226 = assay: Growth inhibition of human NCI-H226 cells at 10 uM after 48 hrs by SRB assay relative to control; details: NCI-H226, 48 h, read-out: GI; outline: as §1
SNB-75 = assay: Growth inhibition of human SNB75 cells at 10 uM after 48 hrs by SRB assay relative to control; details: SNB-75, 48 h, read-out: GI
Outline: (§2)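 NCI screen against its human cancer cell line panel by the standard NCI protocol, SRB protein stain. Single dose of 10 μM. Percent growth inhibition versus control; values above 100% mean the cell population fell below the starting number. Each value is the mean of duplicates.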

DU-145 = assay: Growth inhibition of human DU145 cells at 10 uM after 48 hrs by SRB assay relative to control; details: DU-145, 48 h, read-out: GI; outline: as §1
TK-10 = assay: Growth inhibition of human TK10 cells at 10 uM after 48 hrs by SRB assay relative to control; details: TK-10, 48 h, read-out: GI; outline: as §2
RPMI-8226 = assay: Growth inhibition of human RPMI8226 cells at 10 uM after 48 hrs by SRB assay relative to control; details: RPMI-8226, 48 h, read-out: GI; outline: as §1
SF-295 = assay: Growth inhibition of human SF295 cells at 10 uM after 48 hrs by SRB assay relative to control; details: SF-295, 48 h, read-out: GI; outline: as §1
CCRF-CEM = assay: Growth inhibition of human CCRF-CEM cells at 10 uM after 48 hrs by SRB assay relative to control; details: read-out: GI; outline: as §1
RXF 393 = assay: Growth inhibition of human RXF393 cells at 10 uM after 48 hrs by SRB assay relative to control; details: RXF 393, 48 h, read-out: GI; outline: as §1
HOP-62 = assay: Growth inhibition of human HOP62 cells at 10 uM after 48 hrs by SRB assay relative to control; details: HOP-62, 48 h, read-out: GI; outline: as §1
NCI-H522 = assay: Growth inhibition of human NCI-H522 cells at 10 uM after 48 hrs by SRB assay relative to control; details: NCI-H522, 48 h, read-out: GI; outline: as §1
HT-29 = assay: Growth inhibition of human HT-29 cells at 10 uM after 48 hrs by SRB assay relative to control; details: HT-29, 48 h, read-out: GI; outline: as §1
PC-3 = assay: Growth inhibition of human PC3 cells at 10 uM after 48 hrs by SRB assay relative to control; details: PC-3, 48 h, read-out: GI; outline: as §1
ACHN = assay: Growth inhibition of human ACHN cells at 10 uM after 48 hrs by SRB assay relative to control; details: read-out: GI; outline: as §1
MDA-MB-435 = assay: Growth inhibition of human MDA-MB-435 cells at 10 uM after 48 hrs by SRB assay relative to control; details: MDA-MB-435, 48 h, read-out: GI; outline: as §1
OVCAR-5 = assay: Growth inhibition of human OVCAR5 cells at 10 uM after 48 hrs by SRB assay relative to control; details: OVCAR-5, 48 h, read-out: GI; outline: as §1
IGROV-1 = assay: Growth inhibition of human IGROV1 cells at 10 uM after 48 hrs by SRB assay relative to control; details: IGROV-1, 48 h, read-out: GI; outline: as §1
SK-MEL-5 = assay: Growth inhibition of human SK-MEL-5 cells at 10 uM after 48 hrs by SRB assay relative to control; details: SK-MEL-5, 48 h, read-out: GI; outline: as §1
HCT-15 = assay: Growth inhibition of human HCT15 cells at 10 uM after 48 hrs by SRB assay relative to control; details: HCT-15, 48 h, read-out: GI; outline: as §1
SN12C = assay: Growth inhibition of human SN12C cells at 10 uM after 48 hrs by SRB assay relative to control; details: read-out: GI; outline: as §1
SNB-19 = assay: Growth inhibition of human SNB19 cells at 10 uM after 48 hrs by SRB assay relative to control; details: SNB-19, 48 h, read-out: GI; outline: as §2
SW-620 = assay: Growth inhibition of human SW620 cells at 10 uM after 48 hrs by SRB assay relative to control; details: SW-620, 48 h, read-out: GI; outline: as §2
BT-549 = assay: Growth inhibition of human BT549 cells at 10 uM after 48 hrs by SRB assay relative to control; details: BT-549, 48 h, read-out: GI; outline: as §1
MOLT-4 = assay: Growth inhibition of human MOLT4 cells at 10 uM after 48 hrs by SRB assay relative to control; details: MOLT-4, 48 h, read-out: GI; outline: as §1
NCI-H460 = assay: Growth inhibition of human NCI-H460 cells at 10 uM after 48 hrs by SRB assay relative to control; details: NCI-H460, 48 h, read-out: GI; outline: as §1
MDA-MB-468 = assay: Growth inhibition of human MDA-MB-468 cells at 10 uM after 48 hrs by SRB assay relative to control; details: MDA-MB-468, 48 h, read-out: GI; outline: as §1
SF-539 = assay: Growth inhibition of human SF539 cells at 10 uM after 48 hrs by SRB assay relative to control; details: SF-539, 48 h, read-out: GI; outline: as §1
HL-60(TB) = assay: Growth inhibition of human HL-60(TB) cells at 10 uM after 48 hrs by SRB assay relative to control; details: HL-60, 48 h, read-out: GI
Outline: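 Run at NCI under its standard single-dose protocol against a leukemia cell panel. Cells were exposed to 10 µM; growth was read by sulforhodamine B staining of cellular protein and expressed as % growth inhibition versus untreated control. Values above 100% mean the cell population fell below the starting count (cytocidal). Each value is the average of duplicates.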

SK-MEL-28 = assay: Growth inhibition of human SK-MEL-28 cells at 10 uM after 48 hrs by SRB assay relative to control; details: SK-MEL-28, 48 h, read-out: GI; outline: as §1
NCI-H23 = assay: Growth inhibition of human NCI-H23 cells at 10 uM after 48 hrs by SRB assay relative to control; details: NCI-H23, 48 h, read-out: GI; outline: as §1
OVCAR-8 = assay: Growth inhibition of human OVCAR8 cells at 10 uM after 48 hrs by SRB assay relative to control; details: OVCAR-8, 48 h, read-out: GI; outline: as §1

SMILES | inhibition of growth at 10 µM (Malme-3M) | inhibition of growth at 10 µM (786-0) | inhibition of growth at 10 µM (K562) | inhibition of growth at 10 µM (NCI-H226) | inhibition of growth at 10 µM (SNB-75) | inhibition of growth at 10 µM (DU-145) | inhibition of growth at 10 µM (TK-10) | inhibition of growth at 10 µM (RPMI-8226) | inhibition of growth at 10 µM (SF-295) | inhibition of growth at 10 µM (CCRF-CEM) | inhibition of growth at 10 µM (RXF 393) | inhibition of growth at 10 µM (HOP-62) | inhibition of growth at 10 µM (NCI-H522) | inhibition of growth at 10 µM (HT-29) | inhibition of growth at 10 µM (PC-3) | inhibition of growth at 10 µM (ACHN) | inhibition of growth at 10 µM (MDA-MB-435) | inhibition of growth at 10 µM (OVCAR-5) | inhibition of growth at 10 µM (IGROV-1) | inhibition of growth at 10 µM (SK-MEL-5) | further results
COc1cc2oc(-c3cccc(C(=O)Nc4ccc5c(c4)OCO5)c3)cc(=O)c2c(OC)c1OC | 1.22% | 7.44% | 25.8% | 21.2% | -1.27% | 18.7% | 16.1% | 79.1% | 2.37% | 36.6% | 29% | 26.6% | 26.9% | 17.2% | 26.5% | 10.2% | 4.94% | 16.4% | 39.8% | 47.2% | inhibition of growth at 10 µM (HCT-15): 28.2%; inhibition of growth at 10 µM (SN12C): 30.8%; inhibition of growth at 10 µM (SNB-19): 5.13%; inhibition of growth at 10 µM (SW-620): -4.89%; inhibition of growth at 10 µM (BT-549): 42.4%; inhibition of growth at 10 µM (MOLT-4): 35.2%; inhibition of growth at 10 µM (NCI-H460): 26.9%; inhibition of growth at 10 µM (MDA-MB-468): 1.72%; inhibition of growth at 10 µM (SF-539): 14.7%; inhibition of growth at 10 µM (HL-60(TB)): 30.3%; inhibition of growth at 10 µM (SK-MEL-28): 20.4%; inhibition of growth at 10 µM (NCI-H23): 10.3%; inhibition of growth at 10 µM (OVCAR-8): 45.9%
COc1cccc(C(=O)Nc2cccc(-c3cc(=O)c4c(O)c(OC)c(OC)cc4o3)c2)c1 | 29.5% | 26.7% | 69.2% | 36.3% | 13.1% | 36.7% | 16.7% | 74.2% | 33.1% | 50.5% | 1.37% | 37.1% | 56.9% | 27.9% | 59.6% | 35.5% | 33.6% | 9.51% | 25.7% | 48.9% | inhibition of growth at 10 µM (HCT-15): 58.4%; inhibition of growth at 10 µM (SN12C): 34.9%; inhibition of growth at 10 µM (SNB-19): 16.6%; inhibition of growth at 10 µM (SW-620): 19%; inhibition of growth at 10 µM (BT-549): 34.2%; inhibition of growth at 10 µM (MOLT-4): 49.3%; inhibition of growth at 10 µM (NCI-H460): 45.6%; inhibition of growth at 10 µM (MDA-MB-468): 28.8%; inhibition of growth at 10 µM (SF-539): 22.9%; inhibition of growth at 10 µM (HL-60(TB)): 19.5%; inhibition of growth at 10 µM (SK-MEL-28): 22.5%; inhibition of growth at 10 µM (NCI-H23): 32.6%; inhibition of growth at 10 µM (OVCAR-8): 50.7%
COc1cc(NC(=O)c2cccc(-c3cc(=O)c4c(O)c(OC)c(OC)cc4o3)c2)cc(OC)c1OC | 49% | 33.7% | 45.5% | 92.3% | 67.8% | 42.8% | 25.2% | 73% | 38.5% | 41.9% | 25% | 88.3% | 58.8% | 37.2% | 50.2% | 83.7% | 34.6% | 22.6% | 29.6% | 60.8% | inhibition of growth at 10 µM (HCT-15): 40.1%; inhibition of growth at 10 µM (SN12C): 37%; inhibition of growth at 10 µM (SNB-19): 50%; inhibition of growth at 10 µM (SW-620): 26.7%; inhibition of growth at 10 µM (BT-549): 93%; inhibition of growth at 10 µM (MOLT-4): 27.2%; inhibition of growth at 10 µM (NCI-H460): 46.2%; inhibition of growth at 10 µM (MDA-MB-468): 40.1%; inhibition of growth at 10 µM (SF-539): 48.3%; inhibition of growth at 10 µM (HL-60(TB)): 22%; inhibition of growth at 10 µM (SK-MEL-28): 22.6%; inhibition of growth at 10 µM (NCI-H23): 65.1%; inhibition of growth at 10 µM (OVCAR-8): 76.9%
